Source: PubChem BioAssay
Only a selection was taken, and hits are over-represented in it overall.
A1_apoptosis_2 = compounds inhibiting A1, read as caspase activation. 24,000 tested, under 10 active. AID 2465. MEF A1-2A-BIM cells, caspase-Glo luminescence, 3 h; percent of clofoctol response, DMSO zero. caspase activation, % (concentration not given with the values); in the data active = caspase activation above about 5.9%; inconclusive = no clear call, values can overlap the other calls; inactive = below about 2.2%
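Test system – A1-2A-BIM-expressing MEF cells · Input – 2500 cells/well · Medium – RPMI-1640 growth medium with 10% FBS · Compound dosing – 50 nL pinned compound · Timing – 3 h compound exposure at 37 °C · Technique – Caspase-Glo luminescence (DEVD substrate) · Evaluation – Caspase-3/7 activity from luminescence increase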
T_cruzi_HTS = intracellular Trypanosoma cruzi inhibition; intracellular Trypanosoma cruzi in host cells, plate reader; activity score (inhibition), % at 5.01 µM; actives 4.9% (n = 22,000); AID 651903; in the data active = activity score above about 55%; inconclusive = no clear call, values can overlap the other calls;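 also: parasites and compound incubated about four days before reading; 0% = median of neutral control wells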
INS-1E_rescue = INS-1E beta cell protection from cytokine death; actives 0.1% (n = 20,000); AID 488910; protection from cytokine-induced ATP loss, % at 10 µM; INS-1E cytokine-induced death, ATP luminescence, 48 h; normalised: neutral wells 0, positive control 100;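 active = mean replicate protection from cytokine-induced ATP loss at least 50% and at least 75% of replicates each reaching 50%; inconclusive = meets only one of the two criteria, mean or replicate share; inactive = fails both the mean and replicate share criteria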
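Test system: INS-1E rat cells | Quantity: 8000 cells per well | Medium: Phenol-red-free RPMI with 5% fetal bovine serum | Reagent: Cytokine cocktail of IFN-γ, TNF-α and IL-1β | Doses: One compound concentration, pin transfer | Timing: 48 h co-treatment, 10 min post-lysis read | Technique: Luminescent ATP assay (CellTiter-Glo)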
* marks the source's active call; other numbers are inactive results; ? = inconclusive; · = no result shown.

SMILES A1_apoptosis_2 T_cruzi_HTS INS-1E_rescue
C[C@@H]1CN([C@@H](C)CO)C(=O)Cc2cc(NC(=O)Nc3cccc4ccccc34)ccc2O[C@@H]1CN(C)Cc1ccc2c(c1)OCO2 0 53 -16
C[C@@H]1CN([C@H](C)CO)C(=O)c2cccc(NC(=O)c3nc4ccccc4s3)c2O[C@@H]1CN(C)Cc1ccccc1 -1 23 -56
C[C@H](CO)N1C[C@H](C)[C@@H](CN(C)Cc2ccncc2)Oc2c(NC(=O)CCCCCC(=O)Nc3ccccc3N)cccc2C1=O 1 8 -12
C[C@H](CO)N1C[C@H](C)[C@@H](CN(C)CC2CCCCC2)Oc2ccc(NC(=O)Nc3ccc(F)cc3)cc2CC1=O 0 · ·
Brc1ccc2nc(N3CCCCCC3)nc(NC3CCN(Cc4ccccc4)CC3)c2c1 0 · ·
C[C@@H]1CN([C@@H](C)CO)C(=O)Cc2cc(NC(=O)Nc3ccc(F)cc3)ccc2O[C@H]1CN(C)Cc1ccc(Cl)c(Cl)c1 1 · ·
C[C@@H]1CN([C@H](C)CO)C(=O)c2cccc(NC(=O)c3ccncc3)c2O[C@@H]1CN(C)Cc1ccc(C(F)(F)F)cc1 0 -1 -5
COc1ccc(S(=O)(=O)N(C)C[C@@H]2Oc3ccc(NC(=O)NC4CCCCC4)cc3C(=O)N([C@H](C)CO)C[C@H]2C)cc1 1 1 -1
C[C@@H]1CN([C@@H](C)CO)C(=O)c2cccc(NS(=O)(=O)c3ccccc3)c2O[C@@H]1CN(C)CC1CC1 0 57* 10
O=C(CCCCCCC(=O)N/N=C\c1ccc(O)c2ccccc12)NO 0 14 151*
C[C@H]1CN([C@@H](C)CO)C(=O)Cc2cc(NS(=O)(=O)c3ccc(F)cc3)ccc2O[C@H]1CN(C)Cc1ccc(-c2ccccc2)cc1 1 30 -28
C[C@@H]1CCCCO[C@H](CN(C)Cc2ccc(Cl)c(Cl)c2)[C@@H](C)CN([C@H](C)CO)C(=O)c2cc(NC(=O)Nc3ccc4c(c3)OCO4)ccc2O1 · 69* -26
C[C@@H]1CN([C@@H](C)CO)C(=O)c2cccc(N(C)C)c2O[C@H]1CN(C)S(=O)(=O)c1cn(C)cn1 · -6 6
O=C(CCCCC(=O)N/N=C/c1ccc(-c2cccc(Cl)c2)o1)NO · 19 149*
C[C@@H]1CN([C@@H](C)CO)C(=O)c2cc(N(C)C)ccc2O[C@@H](C)CCCCO[C@H]1CN(C)S(=O)(=O)c1ccccc1 0 · ·
Cc1cccc(CN(C)C[C@@H]2Oc3ncc(C#CCN(C)C)cc3C(=O)N([C@H](C)CO)C[C@@H]2C)c1 · 3 ·
C[C@@H]1CN([C@@H](C)CO)C(=O)Cc2cc(NS(=O)(=O)c3ccc(Cl)cc3)ccc2O[C@@H]1CN(C)S(=O)(=O)c1ccc(Cl)cc1 · 67* -5
C[C@@H]1CN([C@H](C)CO)C(=O)c2cc(NC(=O)NC3CCCCC3)ccc2O[C@@H]1CN(C)Cc1ccc(C(=O)O)cc1 -1 -8 8
Cc1noc(C)c1NC(=O)Nc1cccc2c1O[C@H](CN(C)S(=O)(=O)c1ccccc1)[C@@H](C)CN([C@@H](C)CO)C2=O 1 -25 4
Cc1ccc(S(=O)(=O)Nc2ccc3c(c2)CC(=O)N([C@@H](C)CO)C[C@H](C)[C@@H](CN(C)Cc2ccc(Cl)c(Cl)c2)O3)cc1 -1 75* -54
O=C(CCCCC(=O)N/N=C/c1c(O)ccc2ccccc12)NO 0 -4 132*
C[C@@H]1CN([C@@H](C)CO)C(=O)c2cccc(NC(=O)c3nc4ccccc4s3)c2O[C@H]1CN(C)Cc1ccc(-c2ccccc2)cc1 · 71* -32
Cc1noc(C)c1NC(=O)N(C)C[C@H]1Oc2ccc(NS(=O)(=O)c3cccs3)cc2C(=O)N([C@@H](C)CO)C[C@H]1C 1 6 ·
C[C@@H]1CCCCO[C@@H](CN(C)Cc2ccc(Cl)c(Cl)c2)[C@@H](C)CN([C@H](C)CO)C(=O)c2cc(NC(=O)NC3CCCCC3)ccc2O1 1 66* -16
Cc1ccc(S(=O)(=O)N(C)C[C@@H]2Oc3ccc(NC(=O)Cc4ccccc4)cc3C(=O)N([C@H](C)CO)C[C@@H]2C)cc1 0 8 ·
SMILES A1_apoptosis_2 T_cruzi_HTS INS-1E_rescue
C[C@@H]1CCCCO[C@@H](CN(C)S(=O)(=O)c2ccccc2)[C@@H](C)CN([C@H](C)CO)C(=O)c2cc(NC(=O)Nc3ccc(C(F)(F)F)cc3)ccc2O1 0 69* -13
C[C@H]1CN([C@@H](C)CO)C(=O)c2cccc(NC(=O)c3cnccn3)c2O[C@H]1CN(C)S(=O)(=O)c1ccc(F)cc1 · 13 5
C[C@H]1CN([C@@H](C)CO)C(=O)Cc2cc(NS(=O)(=O)c3ccc(F)cc3)ccc2O[C@H]1CN(C)Cc1ccc(Oc2ccccc2)cc1 · 33 -29
C[C@H](CO)N1C[C@H](C)[C@H](CN(C)C(=O)Nc2ccc(C(F)(F)F)cc2)Oc2ccc(NC(=O)Nc3ccc4c(c3)OCO4)cc2CC1=O · 2 -11
C[C@H](CO)N1C[C@H](C)[C@H](CN(C)Cc2ccc(Cl)c(Cl)c2)Oc2ccc(NC(=O)Nc3ccc(C(F)(F)F)cc3)cc2C1=O -1 91* -25
C[C@@H]1CN([C@@H](C)CO)C(=O)c2cccc(NC(=O)C3CCOCC3)c2O[C@@H]1CN(C)S(=O)(=O)c1cccs1 -1 -17 5
C[C@@H]1CN([C@H](C)CO)C(=O)c2cccc(NC(=O)Nc3ccccc3)c2O[C@H]1CN(C)Cc1ccc(Oc2ccccc2)cc1 -1 34 -20
C[C@H]1CN([C@@H](C)CO)C(=O)c2cccc(NC(=O)NC3CCCCC3)c2O[C@H]1CN(C)Cc1ccc(C(=O)Nc2ccccc2N)cc1 · 60* -19
O=C(N/N=C/c1cc(Cl)cc(Cl)c1O)c1ccccc1O -10 73* -115
C[C@@H]1CN([C@H](C)CO)C(=O)c2cc(NC(=O)Nc3ccc(C(F)(F)F)cc3)ccc2O[C@@H](C)CCCCO[C@H]1CN(C)Cc1ccc2c(c1)OCO2 1 · ·
C[C@@H]1CN([C@@H](C)CO)C(=O)c2cccc(NC(=O)Nc3ccc(F)cc3)c2O[C@@H]1CN(C)Cc1ccc(-c2ccccc2)cc1 0 69* -67
C[C@H]1CN([C@@H](C)CO)C(=O)c2cc(NC(=O)Cn3cnnn3)ccc2O[C@H]1CN(C)S(=O)(=O)c1cccs1 -1 -7 6
C[C@@H]1CN([C@H](C)CO)C(=O)c2cc(NS(=O)(=O)c3cccs3)ccc2O[C@H]1CN(C)Cc1ccc(C(=O)Nc2ccccc2N)cc1 0 · ·
C[C@H]1CN([C@@H](C)CO)C(=O)c2cccc(NC(=O)Nc3ccc4c(c3)OCO4)c2O[C@H]1CN(C)Cc1ccc(C(=O)Nc2ccccc2N)cc1 · 66* -13
